Compound activity as filed in PubChem.
XiGFP reactiv = activators of inactive X chromosome reactivation, primary screen, imaging, XiGFP fibroblasts, GFP high-content imaging, set 2; XiGFP mouse fibroblasts, % GFP-positive cells imaging, 3 d; cells co-treated with 5-aza-dC sensitizer; scaled so ellipticine positive control = 100%; activation, % at 7.58 µM; 360,000 compounds, 0.055% hits; AID 743238, 2013;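 active = mean normalized replicate activation at least 10% and every replicate at or above 10%; inconclusive = only one of the two criteria met; inactive = mean below 10% and not all replicates reach 10%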
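System: SV40-immortalized XiGFP fibroblast cells, line 68-5-11 / Incubation: 3-day compound exposure, then 15 min fixation at room temperature / Compound: single concentration per compound, delivered by pin transfer / Buffer or medium: DMEM plus 5-aza-dC sensitizer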
S100A4 MyoIIA = inhibitors of S100A4-myosin IIA peptide binding, primary screen, biochemical, fluorescence polarization, TAMRA-MyoIIA peptide; Protein S100-A4 (Homo sapiens), P26447; inhibition, % at 10.7 µM; 360,000 compounds, 0.14% hits;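 active = mean inhibition of at least 70% across replicates, with every replicate also reaching that level; inconclusive = mean inhibition reaches 70% but some replicates fall short; inactive = mean inhibition below 70%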
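System – human S100A4 monomer protein, biochemical binding assay · Buffer or medium – Calcium-containing HEPES buffer, pH 7.2 · Timing – 5 min between mix addition and reading · Also added – TAMRA-labelled myosin IIA heavy-chain peptide probe, 5 nM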
E-selectin induc = E-selectin induction in HUVECs, primary screen, imaging, HUVEC, immunofluorescence imaging, single point; normalized: neutral wells 0, TNF-alpha wells 100; activation, % at 7.58 µM; 260,000 compounds, 0.37% hits;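 active = mean E-selectin-positive cell signal at least 10% of the positive control, reached in at least 60% of replicates, without over 20% cell loss; inconclusive = no rule given, readout overlaps actives, possibly toxicity-flagged; inactive = the rest, including those meeting only one limit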
Target sequence (P16581 whole entry, looked up): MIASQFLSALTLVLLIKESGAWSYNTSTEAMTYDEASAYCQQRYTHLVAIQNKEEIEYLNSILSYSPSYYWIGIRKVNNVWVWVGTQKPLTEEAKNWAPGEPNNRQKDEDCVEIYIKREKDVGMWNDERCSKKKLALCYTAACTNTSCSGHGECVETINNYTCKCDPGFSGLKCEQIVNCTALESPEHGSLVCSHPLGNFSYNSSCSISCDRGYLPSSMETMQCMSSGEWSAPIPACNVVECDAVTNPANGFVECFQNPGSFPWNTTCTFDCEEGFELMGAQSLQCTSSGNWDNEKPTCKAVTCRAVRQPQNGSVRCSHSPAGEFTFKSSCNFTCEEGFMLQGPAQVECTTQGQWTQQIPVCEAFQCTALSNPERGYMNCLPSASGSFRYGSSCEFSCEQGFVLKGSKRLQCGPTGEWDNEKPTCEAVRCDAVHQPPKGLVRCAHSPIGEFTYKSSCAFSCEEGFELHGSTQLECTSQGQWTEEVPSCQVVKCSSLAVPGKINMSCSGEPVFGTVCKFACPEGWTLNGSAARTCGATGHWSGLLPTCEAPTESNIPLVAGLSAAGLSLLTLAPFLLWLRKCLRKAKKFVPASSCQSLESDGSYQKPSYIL
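System: HUVEC / Compound: single concentration / Signal: immunofluorescence imaging / Read-out: percent E-selectin-positive cells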
DENV2 CPE rescue = inhibitors of DENV2 cytopathic effect, primary screen, cell-based, plate reader, single concentration; CPE inhibition, % at 9.99 µM; AID 651640, 2012; DENV2-infected cells, cytopathic effect rescue; 350,000 compounds, 1.7% hits; in the data active = CPE inhibition above about 20%, passing the limit was not always enough; inconclusive = no clear call, values can overlap the other calls; tested in BHK-21 cells
Hits are given with their value; n = inactive; u = inconclusive; x = no result given; ! = a repeat was not active. Compounds with a hit are over-represented: about 2% of the library has one in this group of screens.

SMILES	XiGFP reactiv	S100A4 MyoIIA	E-selectin induc	DENV2 CPE rescue
CCC(C)[C@H]1CN=C(N)N1CCc1cc(C(F)(F)F)cc(C(F)(F)F)c1 (stereo partly drawn)	n	n	n	n
CC(C)CC#Cc1cnc2c(c1)C(=O)N([C@H](C)CO)C[C@@H](C)[C@H](CN(C)S(C)(=O)=O)O2	n	95.3	n	n
Nc1c(/C=C2/C=CC(=O)C(O)=C2)c(=O)nc2sc(CC(=O)N3CCOCC3)nn12	n	n	x	31
COc1ccc2nc(NN=Cc3cccc(C)n3)cc(C)c2c1	n	n	n	54
C[C@@H]1CN([C@H](C)CO)C(=O)Cc2cc(NC(=O)Cn3cnnn3)ccc2O[C@@H]1CN(C)Cc1ccc(C(=O)Nc2ccccc2N)cc1	n	n	n	112
Cc1ccc(S(=O)(=O)N2CCN(C(=O)COC(=O)/C=C/c3ccc(F)cc3)CC2)c(C)c1	n	n	n	n
O[C@@H]1CN(Cc2cccs2)[C@@H](c2ccccc2)C[C@H]1n1cc(-c2ccc(F)cc2)nn1	n	n	x	51
CCCn1c(SCC(=O)N2CCc3ccccc3C2)nc(O)cc1=O	n	n	n	n
CC(C)(C)c1cc(-n2ccnc2)n2ncc(-c3ccc(Cl)cc3)c2n1	n	x	n	x
Cc1ccc(C)c(C(Nc2ccccc2)c2ccc3ccc(C)nc3c2O)c1 (stereo not drawn)	n	n	n	23
Cc1cc(C)c(NC(=S)N(Cc2cccnc2)Cc2ccco2)c(C)c1	n	n	n	48.8
COc1ccc(S(=O)(=O)Nc2ccc3c(c2)C(=O)N([C@H](C)CO)C[C@@H](C)[C@H](CN(C)S(=O)(=O)c2ccc(F)cc2)O3)cc1	n	n	n	25.3
CN1c2ccc(C#Cc3cccnc3)cc2[C@@H]2[C@@H](CCN2S(=O)(=O)c2ccccc2F)[C@@H]1CO	n	120	n	n
COc1ccc(C(=O)C[C@@H]2OC[C@H](C)N2S(=O)(=O)c2ccc(C)cc2)cc1OC	n	n	n	57
NCC1OC(n2cnc3c(N)ncnc32)CC1O (stereo not drawn)	n	n	n	n
CCCNC(=O)N1CC[C@@H]2[C@@H](CO)N(C)c3ccc(C#Cc4ccccc4F)cc3[C@@H]21	n	x	x	x
C[C@H]1CN([C@@H](C)CO)C(=O)c2cc(NC(=O)Cn3cnnn3)ccc2O[C@H]1CN(C)Cc1ccc(C(=O)Nc2ccccc2N)cc1	n	n	n	43
C/C=C/c1ccc([C@H]2[C@@H](CO)N3C(=O)CN(C(=O)c4cccc(F)c4)C[C@@H]23)cc1	n	n	n	33
CCN(C(=O)CSc1nnc(NCCOC)s1)c1c(N)n(Cc2ccccc2)c(=O)[nH]c1=O	n	n	x	69
COc1cccc(S(=O)(=O)Nc2ccc3c(c2)C(=O)N(C)C[C@H](OC)[C@H](C)CN[C@@H](C)CO3)c1	n	n	n	20.1!
Cc1ccc(-c2nc3cccnc3s2)cc1NC(=O)C1c2ccccc2Oc2ccccc21	n	n	n	n
C[C@@H]1CN([C@@H](C)CO)C(=O)Cc2cc(NC(=O)Nc3ccccc3)ccc2O[C@@H]1CN(C)C(=O)Nc1ccccc1	n	n	n	n
C=CCOc1ccc(CNCc2cccnc2)cc1OCC	n	n	x	22
N=C1C(c2nc3ccccc3s2)=C(O)CN1NC(=O)c1ccco1	n	n	32.8	n
COc1ccc2c3c([nH]c2c1)[C@H](CO)N(C(=O)Nc1cccc(F)c1)CC31CN(S(=O)(=O)c2ccccc2)C1	n	x	n	79.2
SMILES	XiGFP reactiv	S100A4 MyoIIA	E-selectin induc	DENV2 CPE rescue
C[C@H](CO)N1C[C@H](C)[C@H](CN(C)C(=O)Nc2ccc(F)cc2)Oc2c(NC(=O)CCCCCC(=O)Nc3ccccc3N)cccc2C1=O	n	n	n	n
O=C(CCNC(=O)c1ccco1)Nc1ccc(Cl)cc1F	n	n	n	28
O=C(C[C@H]1CC[C@@H]2[C@H](COC[C@@H](O)CN2S(=O)(=O)c2ccc(Cl)cc2)O1)NCCN1CCCC1	n	n	n	n
CC1(C)CC(Cc2ccc(C(F)(F)F)cn2)N(C(=O)OC(C)(C)C)C1 (stereo not drawn)	n	n	n	n
CC(C)(C)S(=O)(=O)c1cnc(-c2cnccn2)nc1N	n	n	46.0	n
Cc1ccc(S(=O)c2ccc(NC(=O)C3CC3)cc2C#N)cc1 (stereo not drawn)	n	n	x	n
C[C@@H]1CN([C@H](C)CO)C(=O)CCCn2nncc2CO[C@@H]1CN(C)S(=O)(=O)c1ccc2ccccc2c1	n	93!	n	n
CCCNC(=O)N1CC[C@@H]2[C@@H](CO)N(C)c3ccc(-c4ccc(F)cc4)cc3[C@@H]21	n	93	n	n
CN1c2ccc(C#Cc3cccc(F)c3)cc2[C@H]2[C@H](CCN2S(=O)(=O)c2ccccc2F)[C@@H]1CO	n	n	n	n
CO[C@@H]1CN(C)C(=O)c2ccc(NC(C)=O)cc2OC[C@@H](C)N(C(=O)CN2CCOCC2)C[C@@H]1C	n	n	n	28.1
O=C(NCc1nc2ccccc2[nH]1)C1=C[C@@H](C2CCCCC2)C[C@@H](OCc2ccc(CO)cc2)O1	n	n	n	n
Cc1ccc2c(c1)c(/C=C/c1cc[n+](C)cc1)c(C)n2C	106	n	n	n
CCOc1ccc(S(=O)(=O)N2CCN(C(=O)c3cccnc3)CC2)cc1	n	n	x	n
C/C(=N\NC(=O)c1cc(-c2cccc([N+](=O)[O-])c2)n[nH]1)c1ccc(F)cc1	n	n	n	n
Cc1c(Br)c([N+](=O)[O-])nn1CC(=O)N1CCc2ccccc2C1	n	n	n	n
OC1CCN(Cc2cn(Cc3ccccc3)nc2-c2cc3ccccc3o2)CC1	n	n	x	u
O=C(NCCN1CCOCC1)c1cc(-c2ccccc2)nc2ccccc12	n	n	n	n
C[C@H](CO)N1C[C@H](C)[C@H](CN(C)S(=O)(=O)c2ccc(Cl)cc2)Oc2ccc(NS(=O)(=O)c3cccs3)cc2C1=O	n	n	n	n
CCC(=O)N1CC[C@@H]2[C@H]1c1cc(C#Cc3cccc(F)c3)ccc1N(C)[C@H]2CO	n	n	n	127
COc1ccc(CCNC(=O)c2c(C)nn(CC(C)C)c2Cl)cc1OC	n	n	n	95.3
CC1(C)Cc2ccccc2C2=C(C(=O)N3CCCCCC3)C(=O)C(=O)N21	n	n	x	n
CC1=CC=CC2=NC(=O)CC(C)(C(=O)N(CC(=O)NC(C)C)C3CCCC3)N12 (stereo not drawn)	x	n	x	x
